Measurements as given in ChEMBL document CHEMBL1149254, “The discovery of orally active triaminotriazine aniline amides as inhibitors of p38 MAP kinase” (J Med Chem, 2004).

What was measured:
THP-1 = assay: Inhibition of LPS-induced TNFalpha production in human THP1 cells by ELISA; format: functional, cell-based
Method in brief: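 THP-1 cells grown in RPMI 1640 with 10% FBS, 40000 cells/well. Compound or vehicle was added (1% DMSO final), then LPS at 1 μg/mL final. Cells were incubated overnight at 37 °C, 5% CO2. TNF in the supernatant was measured by sandwich ELISA: anti-human TNF capture, biotinylated polyclonal detection, streptavidin-peroxidase read-out.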

[1] = target: Mitogen-activated protein kinase 14 (Homo sapiens, UniProt Q16539); assay: Inhibition of human p38-alpha expressed in Escherichia coli
Chain of Mitogen-activated protein kinase 14 (Q16539 whole entry): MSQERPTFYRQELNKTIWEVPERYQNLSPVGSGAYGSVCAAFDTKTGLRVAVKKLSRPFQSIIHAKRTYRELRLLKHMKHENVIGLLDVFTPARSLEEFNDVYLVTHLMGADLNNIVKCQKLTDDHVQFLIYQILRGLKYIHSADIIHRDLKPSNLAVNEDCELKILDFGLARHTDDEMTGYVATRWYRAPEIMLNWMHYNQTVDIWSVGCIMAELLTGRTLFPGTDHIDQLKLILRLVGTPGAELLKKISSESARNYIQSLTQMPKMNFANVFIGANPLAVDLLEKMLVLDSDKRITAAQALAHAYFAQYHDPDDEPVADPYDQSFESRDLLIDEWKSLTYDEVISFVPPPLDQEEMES

Compound	IC50 (THP-1)	IC50 [1]
Cc1ccc(C(N)=O)cc1Nc1nc(NCCc2ccc(F)cc2)nc(N[C@H]2CCNC2)n1	> 5000 nM	227 nM
CONC(=O)c1ccc(C)c(Nc2nc(N[C@H]3CCNC3)nc(N(C)CC(C)(C)C)n2)c1	16 nM	8 nM
Cc1ccc(C(N)=O)cc1Nc1nc(N[C@H]2CCNC2)nc(N(C)CC2CCCCC2)n1	1300 nM	250 nM
CONC(=O)c1ccc(C)c(Nc2nc(N(C)CC(C)(C)C)nc(N3CCN(C)CC3)n2)c1	158 nM	57 nM
CONC(=O)c1ccc(C)c(Nc2nc(N(C)CC(C)(C)C)nc(N3CCCNCC3)n2)c1	131 nM	52 nM
Cc1ccc(C(=O)NCc2ccccc2)cc1Nc1nc(N[C@H]2CCNC2)nc(N(C)CC(C)(C)C)n1	85 nM	64 nM

More lines, in order of falling IC50 [1], values ahead:

IC50 (THP-1)	IC50 [1]	Compound
	5900 nM	Cc1ccc(C(N)=O)cc1Nc1nc(N)nc(NC[C@@H]2CC[C@H]3C[C@@H]2C3(C)C)n1
	1420 nM	Cc1ccc(C(N)=O)cc1Nc1nc(NC[C@@H]2CC[C@H]3C[C@@H]2C3(C)C)nc(N2CCCN(C)CC2)n1
150 nM	51 nM	Cc1ccc(C(=O)NC(C)C)cc1Nc1nc(N[C@H]2CCNC2)nc(N(C)CC(C)(C)C)n1
140 nM	31 nM	CCNC(=O)c1ccc(C)c(Nc2nc(N[C@H]3CCNC3)nc(N(C)CC(C)(C)C)n2)c1
167 nM	24 nM	Cc1ccc(C(N)=O)cc1Nc1nc(N[C@H]2CCNC2)nc(N(C)CC(C)(C)C)n1
